In ChEMBL document CHEMBL1126238, “Chemical and enzyme-mediated oxidation of the serotonergic neurotoxin 5,7-dihydroxytryptamine: mechanistic insights” (J Med Chem, 1992):

Experiments:
Assay type in all cases: ADME
[1] = Influence of Catalase (100 ug/mL) on the transition metal Cu2+ (10 uM) ion mediated autoxidation.
Method in brief: (§1)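 5,7-Dihydroxytryptamine (1.0 mM, 3.0 mL) in pH 7.4 phosphate buffer (ionic strength 0.1) at 37 °C. Runs contained 10 μM Cu2+ (as CuSO4) or 100 μM Fe2+, Fe3+ or Mn2+, alone or with catalase (100 μg/mL) or SOD (333 units/mL). The initial O2 uptake rate was measured by Clark-type oxygen electrode. Values are mean (n ≥ 2) ± SD.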

[2] = Effect of transition metal ion [Fe3+] (100 uM) on the initial rate of oxygen consumption during the autooxidation
Method in brief: (§2)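 5,7-Dihydroxytryptamine (1.0 mM) in 3.0 mL air-saturated pH 7.4 phosphate buffer (ionic strength 0.1), 37 °C, with metal ion and/or chelator (DTPA or EDTA) added; Cu2+ supplied as CuSO4. The initial O2 consumption rate (nmol O2/min) was read with a Clark-type oxygen electrode. Values are mean (n ≥ 2) ± SD.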

[3] = Effect of transition metal ion [Fe2+] (100 uM) on the initial rate of oxygen consumption during the autooxidation; method in brief: as §2
[4] = Effect of transition metal ion and complexing agent [Fe2+] (100 uM) +EDTA (10 uM) on the initial rate of oxygen consumption during the autooxidation; method in brief: as §2
[5] = Effect of transition metal ion and complexing agent Mn2+ (100 uM) +EDTA (10 uM) on the initial rate of oxygen consumption during the autooxidation; method in brief: as §2
[6] = Influence of superoxide dismutase SOD (333 units/mL) on the transition metal Cu2+ (10 uM) ion mediated autoxidation.; method in brief: as §1
[7] = Effect of transition metal ion and complexing agent [Fe3+] (100 uM) +EDTA (10 uM) on the initial rate of oxygen consumption during the autooxidation; method in brief: as §2
[8] = Effect of transition metal ion and complexing agent Mn2+ (100 uM) +DTPA (10 uM) on the initial rate of oxygen consumption during the autooxidation; method in brief: as §2
[9] = Influence of ceruplasmin enzyme (10.5 units/mL) on the initial rate of oxygen consumption at a pH of 7.4.; conditions: pH 7.4
Method in brief: (§3)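 5,7-Dihydroxytryptamine (1.0 mM) in 3.0 mL air-saturated phosphate buffer (ionic strength 0.1) at the stated pH, with bovine ceruloplasmin or mushroom tyrosinase at the listed units/mL. Initial O2 consumption (nmol O2/min) was recorded with a Clark-type oxygen electrode.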

[10] = Effect of transition metal ion Cu2+ (20 uM) on the initial rate of oxygen consumption during the autooxidation; method in brief: as §2
[11] = Effect of transition metal ion Mn2+ (50 uM) on the initial rate of oxygen consumption during the autooxidation; method in brief: as §2
[12] = Effect of transition metal ion Mn2+ (100 uM) on the initial rate of oxygen consumption during the autooxidation; method in brief: as §2
[13] = Effect of transition metal ion Cu2+ (10 uM) on the initial rate of oxygen consumption during the autooxidation; method in brief: as §2
[14] = Effect of transition metal ion [Fe3+] (10 uM) on the initial rate of oxygen consumption during the autooxidation; method in brief: as §2
[15] = Influence of superoxide dismutase SOD (333 units/mL) on the transition metal [Fe2+] (100 uM) ion mediated autoxidation.; method in brief: as §1
[16] = Effect of transition metal ion Mn2+ (10 uM) on the initial rate of oxygen consumption during the autooxidation; method in brief: as §2
[17] = Effect of transition metal ion [Fe2+] (10 uM) on the initial rate of oxygen consumption during the autooxidation; method in brief: as §2
[18] = Effect of transition metal ion [Fe2+] (50 uM) on the initial rate of oxygen consumption during the autooxidation; method in brief: as §2
[19] = Influence of ceruplasmin enzyme (10.5 units/mL) on the initial rate of oxygen consumption at a pH of 6.4.; conditions: pH 6.4; method in brief: as §3
[20] = Influence of tyrosinase enzyme (9 units/mL) on the initial rate of oxygen consumption at a pH of 7.4.; conditions: pH 7.4; method in brief: as §3
[21] = Effect of transition metal ion [Fe2+] (200 uM) on the initial rate of oxygen consumption during the autooxidation; method in brief: as §2
[22] = Influence of peroxidase enzyme (15 units/mL) on the initial rate of oxygen consumption at a pH of 7.4.; conditions: pH 7.4
Method in brief: (§4)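 Substrate 5,7-dihydroxytryptamine, 1.0 mM, in 3.0 mL air-saturated pH 7.4 phosphate buffer (ionic strength 0.1). Peroxidase was added at the listed units/mL, either with 1.0 mM H2O2 or with no H2O2. The initial O2 consumption rate was measured with a Clark-type oxygen electrode.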

[23] = Effect of transition metal ion Cu2+ (1 uM) on the initial rate of oxygen consumption during the autooxidation; method in brief: as §2
[24] = Effect of complexing agent DTPA (0.5 uM) on the initial rate of oxygen consumption during the autooxidation; method in brief: as §2
[25] = Effect of transition metal ion and complexing agent [Fe2+] (100 uM) +DTPA (10 uM) on the initial rate of oxygen consumption during the autooxidation; method in brief: as §2
[26] = Initial rate of oxygen consumption during the autooxidation of the compound.; method in brief: as §2
[27] = Influence of superoxide dismutase SOD (333 units/mL) on the transition metal Mn2+ (100 uM) ion mediated autoxidation.; method in brief: as §1
[28] = Effect of transition metal ion [Fe3+] (50 uM) on the initial rate of oxygen consumption during the autooxidation; method in brief: as §2
[29] = Effect of complexing agent EDTA (1 uM) on the initial rate of oxygen consumption during the autooxidation; method in brief: as §2
[30] = Effect of transition metal ion and complexing agent Cu2+ (10 uM) +EDTA (1 uM) on the initial rate of oxygen consumption during the autooxidation; method in brief: as §2
[31] = Effect of transition metal ion Cu2+ (40 uM) on the initial rate of oxygen consumption during the autooxidation; method in brief: as §2
[32] = Influence of Catalase (100 ug/mL) on the transition metal [Fe2+] (100 uM) ion mediated autoxidation.; method in brief: as §1
[33] = Influence of peroxidase enzyme (5 units/mL) on the initial rate of oxygen consumption at a pH of 7.4.; conditions: pH 7.4; method in brief: as §4
[34] = Effect of transition metal ion and complexing agent [Fe3+] (100 uM) +DTPA (10 uM) on the initial rate of oxygen consumption during the autooxidation; method in brief: as §2
[35] = Influence of ceruplasmin enzyme (42.0 units/mL) on the initial rate of oxygen consumption at a pH of 7.4.; conditions: pH 7.4; method in brief: as §3
[36] = Influence of tyrosinase enzyme (36 units/mL) on the initial rate of oxygen consumption at a pH of 7.4.; conditions: pH 7.4; method in brief: as §3
[37] = Influence of ceruplasmin enzyme (21.0 units/mL) on the initial rate of oxygen consumption at a pH of 7.4.; conditions: pH 7.4; method in brief: as §3
[38] = Effect of transition metal ion [Fe3+] (200 uM) on the initial rate of oxygen consumption during the autooxidation; method in brief: as §2
[39] = Influence of tyrosinase enzyme (4.5 units/mL) on the initial rate of oxygen consumption at a pH of 7.4.; conditions: pH 7.4; method in brief: as §3
[40] = Effect of complexing agent DTPA (1 uM) on the initial rate of oxygen consumption during the autooxidation; method in brief: as §2
[41] = Influence of Catalase (100 ug/mL) on the transition metal Mn2+ (100 uM) ion mediated autoxidation.; method in brief: as §1
[42] = Influence of tyrosinase enzyme (18 units/mL) on the initial rate of oxygen consumption at a pH of 7.4.; conditions: pH 7.4; method in brief: as §3
[43] = Effect of complexing agent DTPA (10 uM) on the initial rate of oxygen consumption during the autooxidation; method in brief: as §2
[44] = Influence of peroxidase enzyme (10 units/mL) on the initial rate of oxygen consumption at a pH of 7.4.; conditions: pH 7.4; method in brief: as §4
[45] = Influence of superoxide dismutase SOD (333 units/mL) on the transition metal [Fe3+] (100 uM) ion mediated autoxidation.; method in brief: as §1
[46] = Influence of Catalase (100 ug/mL) on the transition metal [Fe3+] (100 uM) ion mediated autoxidation.; method in brief: as §1
[47] = Effect of transition metal ion and complexing agent Cu2+ (10 uM) +DTPA (1 uM) on the initial rate of oxygen consumption during the autooxidation; method in brief: as §2

With NCCc1c[nH]c2c(O)cc(O)cc12 the “Rate of O2 consumption” value [1] was 1524 nM/min, the “Rate of O2 consumption” value [2] was 86 nM/min and the “Rate of O2 consumption” value [3] was 628 nM/min. For the same compound, the “Rate of O2 consumption” value [4] was 712 nM/min, the “Rate of O2 consumption” value [5] was 51.3 nM/min and the “Rate of O2 consumption” value [6] was 1583 nM/min. The “Rate of O2 consumption” value [7] was 97 nM/min, the “Rate of O2 consumption” value [8] was 36.7 nM/min and the “Rate of O2 consumption” value [9] was 71.4 nM/min. For the same compound, the “Rate of O2 consumption” value [10] was 2244 nM/min, the “Rate of O2 consumption” value [11] was 70 nM/min and the “Rate of O2 consumption” value [12] was 87 nM/min. For the same compound, the “Rate of O2 consumption” value [13] was 1490 nM/min, the “Rate of O2 consumption” value [14] was 50 nM/min and the “Rate of O2 consumption” value [15] was 645 nM/min. The “Rate of O2 consumption” value [16] was 61 nM/min, the “Rate of O2 consumption” value [17] was 252 nM/min and the “Rate of O2 consumption” value [18] was 483 nM/min. For the same compound, the “Rate of O2 consumption” value [19] was 453 nM/min, the “Rate of O2 consumption” value [20] was 126 nM/min and the “Rate of O2 consumption” value [21] was 801 nM/min. For the same compound, the “Rate of O2 consumption” value [22] was 102 nM/min, the “Rate of O2 consumption” value [23] was 638 nM/min and the “Rate of O2 consumption” value [24] was 24 nM/min. For the same compound, the “Rate of O2 consumption” value [25] was 58 nM/min, the “Rate of O2 consumption” value [26] was 34.1 nM/min and the “Rate of O2 consumption” value [27] was 81.2 nM/min. For the same compound, the “Rate of O2 consumption” value [28] was 68 nM/min, the “Rate of O2 consumption” value [29] was 39.6 nM/min and the “Rate of O2 consumption” value [30] was 45.6 nM/min. The “Rate of O2 consumption” value [31] was 2367 nM/min, the “Rate of O2 consumption” value [32] was 328 nM/min and the “Rate of O2 consumption” value [33] was 79 nM/min. For the same compound, the “Rate of O2 consumption” value [34] was 39.2 nM/min, the “Rate of O2 consumption” value [35] was 240 nM/min and the “Rate of O2 consumption” value [36] was 304 nM/min. For the same compound, the “Rate of O2 consumption” value [37] was 129 nM/min, the “Rate of O2 consumption” value [38] was 125 nM/min and the “Rate of O2 consumption” value [39] was 85 nM/min. For the same compound, the “Rate of O2 consumption” value [40] was 24.2 nM/min, the “Rate of O2 consumption” value [41] was 54.5 nM/min and the “Rate of O2 consumption” value [42] was 192 nM/min. For the same compound, the “Rate of O2 consumption” value [43] was 23.6 nM/min, the “Rate of O2 consumption” value [44] was 89 nM/min and the “Rate of O2 consumption” value [45] was 48.5 nM/min. The “Rate of O2 consumption” value [46] was 51 nM/min and the “Rate of O2 consumption” value [47] was 32.1 nM/min.
